The results in this text go back to ChEMBL document CHEMBL1140188, “Photoinduced cytotoxicity and biodistribution of prostate cancer cell-targeted porphyrins” (J Med Chem, 2008).

By IC50 is commonly meant the midpoint of a concentration-inhibition curve. Read a high IC50 as a need for much substance.

Data set [1] in a line: Phototoxicity against human PC3M cells after 24 hrs followed by exposure to 1 J/cm'2 light for 20 mins. The format is functional, cell-based. The settings on record: pc-3m. The essentials: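 PC-3M cells were plated as for the dark assay and loaded with a range of concentrations for 24 h in quadruplicate. After washing, the medium was replaced with DMEM containing 50 mM HEPES, pH 7.4. Cells were irradiated on ice with a 100 W halogen lamp through a 610 nm long-pass filter and a water IR filter for 20 min, about 1 J/cm2. They were then incubated overnight and viable cells counted by hemocytometer relative to controls, giving IC50.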

Data set [2] can be described thus: Cytotoxicity against human PC3M cells after 24 hrs under dark condition. It is filed as functional, cell-based. The settings on record: PC-3M. An outline of the steps:
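PC-3M cells in DMEM/10% FBS were seeded at 10000 cells/cm2 and attached overnight. They were exposed to increasing concentrations up to 100 µM for 24 h in the dark, in quadruplicate wells. Detached cells were washed off and attached cells were trypsinised and counted by hemocytometer. Viability is expressed as % of untreated controls, and IC50 was taken from the curves.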

Data set [3] in a line: Ratio of IC50 for human PC3M cells under dark condition to IC50 for human PC3M cells exposed to 1 J/cm'2 light. It is filed as functional. The essentials:
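Ratio of the dark IC50 (24 h exposure, hemocytometer viable count) to the light IC50 (24 h loading, then 610 nm long-pass halogen light, about 1 J/cm2, 20 min on ice, overnight incubation, then counting) in PC-3M cells.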

A short description of data set [4]: Biodistribution in human PC3M cells xenografted SCID mouse tumor assessed per mg of protein at 1 umol/kg, ip after 24 hrs. It is filed as ADME, organism-based, Neoplasm. The conditions noted are these: in vivo. The essentials:
(§1)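 Male SCID mice carrying PC-3M tumours (2 × 10^6 cells injected into the dorsum between the shoulder blades, grown 5-6 weeks to about 0.1 cm3) received 1.0 µmol/kg ip in 5% dextrose. Tissues were collected at 24 h, solubilised at 37 °C and homogenised. Porphyrin fluorescence (530/645 nm) was read against per-tissue standard curves, vehicle-only background was subtracted, and results are given as pmol/mg tissue protein, mean ± SE, n = 4.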

The subject of the next data set is Liver. The experiment in a line: Biodistribution in human PC3M cells xenografted SCID mouse liver assessed per mg of protein at 1 umol/kg, ip after 24 hrs. The format is ADME, organism-based. The settings on record: in vivo. An outline of the steps:
as §1
(In general: In xenograft studies the graft and the host belong to different species.)

Numbered stars: 1 amine (or outer) side, 2 acyl side, 3 side chain; on linkers, the order of the positions; unused ones are H or OH. Bridge positions count the residues as written; N and C are the ends. Square brackets hold non-standard residues; d marks the D form. Peptide text beside a SMILES is read from it. I, II: the chains in the order shown. * marks the point of attachment. X1 = O=C(COCC(=O)*)Nc1ccc(-c2c3nc(c(-c4ccccc4)c4ccc([nH]4)c(-c4ccccc4)c4nc(c(-c5ccccc5)c5ccc2[nH]5)C=C4)C=C3)cc1; NH(CH2CH2O)6CH2CO = O=C(COCCOCCOCCOCCOCCOCCN[*:1])[*:2]

With `Oc1cccc(-c2c3nc(c(-c4cccc(O)c4)c4ccc([nH]4)c(-c4cccc(O)c4)c4ccc([nH]4)c(-c4cccc(O)c4)c4nc2CC4)C=C3)c1`, the IC50 in data set [1] turned out to be 1.61 µM; in data set [2], 16.1 µM.
Consider `N=C(N)NCCC[C@H](NC(=O)[C@H](CCCCN)NC(=O)[C@H](CCCNC(=N)N)NC(=O)[C@H](CCCNC(=N)N)NC(=O)CCCC(=O)Nc1ccc(-c2c3nc(c(-c4ccccc4)c4ccc([nH]4)c(-c4ccccc4)c4nc(c(-c5ccccc5)c5ccc2[nH]5)C=C4)C=C3)cc1)C(=O)O`, for which the half-inhibitory concentration (IC50) in data set [1] turned out to be 1.48 µM; in data set [2], 10.7 µM. Moreover, the “Ratio IC50” value in data set [3] is 7.
As to `N=C(N)NCCC[C@H](NC(=O)CNC(=O)COCCOCCOCCOCCOCCOCCNC(=O)COCC(=O)Nc1ccc(-c2c3nc(c(-c4ccccc4)c4ccc([nH]4)c(-c4ccccc4)c4nc(c(-c5ccccc5)c5ccc2[nH]5)C=C4)C=C3)cc1)C(=O)N[C@@H](CCCCN)C(=O)N[C@@H](CCCCN)C(=O)N[C@@H](CCCNC(=N)N)C(=O)N[C@@H](CCCNC(=N)N)C(=O)N[C@@H](CCC(N)=O)C(=O)N[C@@H](CCCNC(=N)N)C(=O)N[C@@H](CCCNC(=N)N)C(=O)N[C@@H](CCCNC(=N)N)C(=O)N1CCC[C@H]1C(=O)N1CCC[C@H]1C(=O)N[C@@H](CCC(N)=O)C(=O)O`, the figures for the half-inhibitory concentration (IC50) in data set [1] and in data set [2] were 0.4 µM and 38.3 µM, respectively. Besides, the Drug uptake in data set [4] amounted to 8.1 pmol; with Liver, 16.1 pmol. Moreover, the “Ratio IC50” value in data set [3] is listed as 96.
For `CC(C)[C@H](NC(=O)[C@H](CCCCN)NC(=O)[C@H](CCCNC(=N)N)NC(=O)[C@H](CCCCN)NC(=O)[C@H](CCCCN)NC(=O)[C@H](CCCCN)NC(=O)[C@@H]1CCCN1C(=O)CNC(=O)COCCOCCOCCOCCOCCOCCNC(=O)C[C@H](NC(=O)COCC(=O)Nc1ccc(-c2c3nc(c(-c4ccccc4)c4ccc([nH]4)c(-c4ccccc4)c4nc(c(-c5ccccc5)c5ccc2[nH]5)C=C4)C=C3)cc1)C(=O)NCCOCCOCCOCCOCCOCCOCC(=O)NCC(=O)N1CCC[C@H]1C(=O)N[C@@H](CCCCN)C(=O)N[C@@H](CCCCN)C(=O)N[C@@H](CCCCN)C(=O)N[C@@H](CCCNC(=N)N)C(=O)N[C@@H](CCCCN)C(=O)N[C@H](C(=O)O)C(C)C)C(=O)O` (I: X1-D[NH(CH2CH2O)6CH2CO]GPKKKRKV-OH / II: [NH(CH2CH2O)6CH2CO]GPKKKRKV-OH; amide I:1-II:N), the IC50 in data set [1] was found to be 2.95 µM; in data set [2] it was 20.8 µM. Further, in data set [3], the “Ratio IC50” value turned out to be 7.
The like results for `CC(C)C[C@H](NC(=O)[C@H](CCCCN)NC(=O)[C@H](CCCCN)NC(=O)[C@H](CCCCN)NC(=O)[C@H](C)NC(=O)[C@H](CCC(N)=O)NC(=O)CNC(=O)[C@H](C)NC(=O)[C@H](CCCCN)NC(=O)[C@H](CCCCN)NC(=O)[C@@H](NC(=O)[C@H](C)NC(=O)[C@H](C)NC(=O)[C@@H]1CCCN1C(=O)[C@H](CCCNC(=N)N)NC(=O)[C@H](CCCCN)NC(=O)COCCOCCOCCOCCOCCOCCNC(=O)COCC(=O)Nc1ccc(-c2c3nc(c(-c4ccccc4)c4ccc([nH]4)c(-c4ccccc4)c4nc(c(-c5ccccc5)c5ccc2[nH]5)C=C4)C=C3)cc1)[C@@H](C)O)C(=O)N[C@@H](CCC(=O)O)C(=O)N[C@@H](CC(=O)O)C(=O)N1CCC[C@H]1C(=O)N[C@@H](CCCNC(=N)N)C(=O)N[C@@H](CCCCN)C(=O)N[C@@H](CCCCN)C(=O)N[C@@H](CCCNC(=N)N)C(=O)N[C@@H](CCCNC(=N)N)C(=O)N[C@@H](CCC(N)=O)C(=O)N[C@@H](CCCNC(=N)N)C(=O)N[C@@H](CCCNC(=N)N)C(=O)N[C@@H](CCCNC(=N)N)C(=O)N1CCC[C@H]1C(=O)N1CCC[C@H]1C(=O)N[C@@H](CCC(N)=O)C(=O)NCC(=O)O` (X1-[NH(CH2CH2O)6CH2CO]KRPAATKKAGQAKKKLEDPRKKRRQRRRPPQG-OH) were, in that order, 1.21 µM, 32.9 µM and 27.
The like results for `CC[C@H](C)[C@H](NC(=O)[C@H](CCCCN)NC(=O)[C@@H](NC(=O)[C@H](CCC(N)=O)NC(=O)[C@H](CCCNC(=N)N)NC(=O)COCCOCCOCCOCCOCCOCCNC(=O)COCC(=O)Nc1ccc(-c2c3nc(c(-c4ccccc4)c4ccc([nH]4)c(-c4ccccc4)c4nc(c(-c5ccccc5)c5ccc2[nH]5)C=C4)C=C3)cc1)[C@@H](C)CC)C(=O)N[C@@H](Cc1c[nH]c2ccccc12)C(=O)N[C@@H](Cc1ccccc1)C(=O)N[C@@H](CCC(N)=O)C(=O)N[C@@H](CC(N)=O)C(=O)N[C@@H](CCCNC(=N)N)C(=O)N[C@@H](CCCNC(=N)N)C(=O)N[C@@H](CCSC)C(=O)N[C@@H](CCCCN)C(=O)N[C@@H](Cc1c[nH]c2ccccc12)C(=O)N[C@@H](CCCCN)C(=O)N[C@@H](CCCCN)C(=O)N[C@@H](C)C(=O)N1CCC[C@H]1C(=O)N1CCC[C@H]1C(=O)N[C@@H](CCCCN)C(=O)N[C@@H](CCCCN)C(=O)N[C@@H](CCCCN)C(=O)N[C@@H](CCCNC(=N)N)C(=O)N[C@@H](CCCCN)C(=O)N[C@H](C(=O)NCC(=O)O)C(C)C` (X1-[NH(CH2CH2O)6CH2CO]RQIKIWFQNRRMKWKKAPPKKKRKVG-OH) were, in that order, 1.34 µM, 11.4 µM and 8.5.
